Data set [1] relates to Macrophage. Nature of the data set: Antiinflammatory activity in human macrophages assessed as inhibition of LPS-induced TNFalpha mRNA transcript accumulation at 10 uM preincubated for 30 mins before LPS-challenge measured after 24 hrs post challenge by quantitative PCR analysis. It counts as functional, cell-based. Summed up:
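Monocyte-derived human macrophages were pretreated with 10 µM compound, then stimulated with LPS for 24 h. RNA was extracted and TNFα and IL8 transcripts were quantified by real-time RT-PCR with UPL probes. GAPDH served as reference gene.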

The nature of data set [2]: Antiinflammatory activity in human macrophages assessed as inhibition of LPS-induced IL8 release at 1 uM preincubated for 30 mins before LPS-challenge measured after 24 hrs post challenge by ELISA (reference value: 7.86 +/-0.17 ng/ml). It counts as functional, Macrophage. Summed up:
(§1)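 Human blood PBMC-derived macrophages were used after 10 days of culture. Purity >95% (esterase, CD14, morphology). Cells were pretreated 30 min at 37 °C with compound, then given 100 ng/mL LPS (S. enteritidis) for 24 h. TNFα, IL-1β and IL-8 in conditioned medium were measured by ELISA. Working solutions were endotoxin-tested by LAL (<3 pg/mL).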

Data set [3] in a line: Antiinflammatory activity in human macrophages assessed as inhibition of LPS-induced TNFalpha release at 10 '-3 uM preincubated for 30 mins before LPS-challenge measured after 24 hrs post challenge by ELISA (reference value: 1682 +/-190 ng/ml). It counts as functional, Macrophage. In outline: as §1
The nature of data set [4]: Antiinflammatory activity in human macrophages assessed as inhibition of LPS-induced TNFalpha release at 10 '-2 uM preincubated for 30 mins before LPS-challenge measured after 24 hrs post challenge by ELISA (reference value: 1682 +/-190 ng/ml). It counts as functional, Macrophage. Summed up:
as §1

Data set [5] can be described thus: Antiinflammatory activity in human macrophages assessed as inhibition of LPS-induced TNFalpha release at 5 uM preincubated for 30 mins before LPS-challenge measured after 24 hrs post challenge by ELISA (reference value: 1682 +/-190 ng/ml). It counts as functional, Macrophage. Summed up: as §1
The test system of data set [6] is Macrophage. In words: Antiinflammatory activity in human macrophages assessed as inhibition of LPS-induced IL-8 release at 10 uM preincubated for 30 mins before LPS-challenge measured after 24 hrs post challenge by ELISA. It counts as functional, cell-based. In outline:
as §1

Data set [7] in a line: Cytotoxicity against human macrophages at 10 '4 uM after 72 hrs by MTT assay. It counts as cell-based. The note with it: macrophage.
Data set [8] can be described thus: Cytotoxicity against human macrophages at 10 '5 uM after 72 hrs by MTT assay. It counts as cell-based. The note with it: macrophage.
Data set [9] is described as follows: Cytotoxicity against human macrophages up to 100 uM after 72 hrs by MTT assay. It counts as cell-based. The note with it: macrophage.
For data set [10], the target named is Transcription factor p65 (Mus musculus) (UniProt Q04207). Nature of the data set: Inhibition of LPS-induced p65 NF-kappaB phosphorylation in mouse CMT93 cells at 10 uM preincubated for 30 mins before LPS-challenge measured after 6 hrs post challenge by Western blot analysis. It counts as cell-based. Summed up: (§2)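 CMT-93 cells were pretreated with 10 µM compound and stimulated with LPS for 6 h. Lysates were run on 10% SDS-PAGE and transferred to PVDF. Blots were probed overnight at 4 °C for phospho-p65, IκBα or COX-2 (1:1000), with HRP detection.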

For data set [11], the system named is Mus musculus. Nature of the data set: Antiinflammatory activity in DSS-induced C57Bl/6 mouse colitis model assessed as inhibition IL-1beta level in colonic homogenate at 400 mg/kg/day administered intragastrically for 7 days. It counts as functional, organism-based. In outline: (§3)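 Male C57Bl/6J mice, 8–10 per group, dosed intragastrically daily for 7 days at 400 mg/kg/day (vehicle 100 µL). From day 2, drinking water carried 3.5% w/vol DSS. Killed 5 days after colitis induction. Full-thickness proximal colon homogenised for MPO activity and IL-1β protein.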

Data set [12] deals with Mus musculus. In words: Antiinflammatory activity in DSS-induced C57Bl/6 mouse colitis model assessed as inhibition MPO activity in colonic homogenate at 400 mg/kg/day administered intragastrically for 7 days. It counts as functional. The settings on record: C57Bl/6, po, 168 h, route intragastric. Summed up:
as §3

In data set [13] the test system is CMT93. Nature of the data set: Increase in ROS production in LPS-stimulated mouse CMT93 cells at 10 uM preincubated for 30 mins before LPS-challenge measured after 24 hrs post challenge by DCFDA fluorescence assay in presence of PPAR-gamma antagonist PD68235. It counts as functional, cell-based.
The test system of data set [14] is CMT93. Nature of the data set: Increase in ROS production in LPS-stimulated mouse CMT93 cells at 10 uM preincubated for 30 mins before LPS-challenge measured after 24 hrs post challenge by DCFDA fluorescence assay in presence of alpha-tocopherol. It counts as functional, cell-based.
The subject of data set [15] is CMT93. In words: Increase in ROS production in mouse CMT93 cells at 10 uM measured after 30 mins by DCFDA fluorescence assay (reference value: 2.64 %). It counts as functional, cell-based.
In data set [16] the test system is CMT93. Nature of the data set: Increase in ROS production in LPS-stimulated mouse CMT93 cells at 10 uM preincubated for 30 mins before LPS-challenge measured after 30 mins post challenge by DCFDA fluorescence assay (reference value: 2.64 %). It counts as functional, cell-based.
Data set [17] deals with T1, Peroxisome proliferator-activated receptor gamma (Mus musculus) (UniProt P37238).
T1 sequence (whole entry): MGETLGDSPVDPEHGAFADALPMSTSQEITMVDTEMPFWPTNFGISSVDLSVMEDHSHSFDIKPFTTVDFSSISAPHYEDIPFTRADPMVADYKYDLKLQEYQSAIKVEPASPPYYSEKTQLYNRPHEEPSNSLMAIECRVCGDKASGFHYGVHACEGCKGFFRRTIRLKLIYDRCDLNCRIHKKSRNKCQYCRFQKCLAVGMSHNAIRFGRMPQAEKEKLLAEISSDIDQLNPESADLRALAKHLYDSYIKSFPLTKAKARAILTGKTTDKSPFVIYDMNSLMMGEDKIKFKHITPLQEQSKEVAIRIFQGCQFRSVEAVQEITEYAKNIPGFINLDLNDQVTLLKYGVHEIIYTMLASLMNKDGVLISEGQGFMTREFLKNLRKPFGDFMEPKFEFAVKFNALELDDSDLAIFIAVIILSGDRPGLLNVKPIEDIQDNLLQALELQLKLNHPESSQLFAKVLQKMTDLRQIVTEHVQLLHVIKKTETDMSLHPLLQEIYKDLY
Nature of the data set: Induction of PPAR-gamma promoter activity in mouse CMT93 cells at 10 uM by luciferase reporter gene assay. It counts as cell-based. In outline:
(§4)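 CMT-93 cells (1×10⁵/well) were transfected with an NF-κB or PPRE luciferase reporter plus CMV-β-Gal. At 24 h they were treated with compound for 30 min, then with 100 ng/mL LPS for 6 h. Cells were lysed in Tris/EDTA/DTT/Triton buffer and supernatant luciferase was read by luminometer. Results are fold over untreated cells.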

Data set [18] concerns Macrophage. In words: Increase in PPAR-gamma mRNA transcript level in human macrophages at 10 uM by quantitative PCR analysis. It counts as functional, cell-based.
The target of data set [19] is Transcription factor p65 (Mus musculus) (UniProt Q04207). In words: Inhibition of LPS-induced p65 NF-kappaB activation in mouse CMT93 cells assessed as inhibition of in COX-2 expression at 10 uM preincubated for 30 mins before LPS-challenge measured after 6 hrs post challenge by Western blot analysis. It counts as cell-based. Summed up:
as §2

Data set [20] has the same target. Nature of the data set: Inhibition of LPS-induced p65 NF-kappaB promoter activation in mouse CMT93 cells at 10 uM preincubated for 30 mins before LPS-challenge measured after 6 hrs post challenge by luciferase reporter gene assay. It counts as cell-based. Summed up:
as §4

For data set [21] the target is unchanged. Nature of the data set: Inhibition of LPS-induced p65 NF-kappaB activation in mouse CMT93 cells assessed as inhibition of in IkBalpha degradation at 10 uM preincubated for 30 mins before LPS-challenge measured after 6 hrs post challenge by Western blot analysis. It counts as cell-based. In outline: as §2

In ChEMBL document CHEMBL2331391, “Peroxisome proliferator-activated receptor-γ mediates the anti-inflammatory effect of 3-hydroxy-4-pyridinecarboxylic acid derivatives: synthesis and biological evaluation” (Eur J Med Chem, 2013) one finds inhibition, Activity and inhibition in vivo data, which are given here for one compound.

Activity calls are given as the source filed them. No cut-off for these calls is given here.

Sequence of Transcription factor p65 (Mus musculus) (Q04207 whole entry): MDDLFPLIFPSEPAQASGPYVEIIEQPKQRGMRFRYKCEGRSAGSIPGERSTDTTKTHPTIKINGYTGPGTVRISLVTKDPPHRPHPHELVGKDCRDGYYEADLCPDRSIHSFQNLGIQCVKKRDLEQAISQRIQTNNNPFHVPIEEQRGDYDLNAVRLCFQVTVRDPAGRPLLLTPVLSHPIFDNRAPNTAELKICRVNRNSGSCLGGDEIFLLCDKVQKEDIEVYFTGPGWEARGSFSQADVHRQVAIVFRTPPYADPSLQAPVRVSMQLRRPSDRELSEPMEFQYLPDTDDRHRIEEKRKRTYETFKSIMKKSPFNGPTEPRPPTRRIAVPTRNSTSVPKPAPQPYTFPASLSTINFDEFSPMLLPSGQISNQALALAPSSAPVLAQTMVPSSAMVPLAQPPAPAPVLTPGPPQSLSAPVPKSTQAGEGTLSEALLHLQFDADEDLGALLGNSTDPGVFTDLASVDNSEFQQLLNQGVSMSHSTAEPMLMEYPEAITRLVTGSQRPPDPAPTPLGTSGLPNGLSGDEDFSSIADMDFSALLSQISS

Take `C[n+]1ccc(C(=O)O)c(O)c1.[Cl-]`: the inhibition entry (with Macrophage [1]; in the data set with Macrophage [6]; in [10]; with Mus musculus [11]; in data set [19]; in data set [20]) was “Active” throughout. Also, in data set [21], the inhibition entry is “Active”. Moreover, the Activity is 7.32 ng/mL in data set [2]; 1689 ng/mL in [3]; 1654 ng/mL in data set [4]; 1738 ng/mL in [5]; “Toxic” in data set [7]; “Toxic” in data set [8]. Besides, the Activity entry in data set [9] is “Non-toxic”. In the data set with Mus musculus [12], the inhibition in vivo at 400 mg/kg/day was 56%. Further, the outcome with CMT93 [13] and in the data set with CMT93 [14] was inactive. Moreover, the outcome (with CMT93 [15]; in the data set on CMT93 [16]; in data set [17]; in the data set with Macrophage [18]) was Active.
